Screening data deposited in PubChem by NMMLSC.
MEKK2mut PB1 HTS: signal of MEK5 binding to mutant human MEKK2 PB1 domain. bead flow cytometry, Alexa488-MEK5 binding to MEKK2 mutant. percent response, % at 10 µM. 0.35% of 290,000 active; in the data active means percent response above about 24%, passing the limit was not always enough
MEKK3 PB1 HTS: raises or lowers MEK5 binding to the human MEKK3 PB1 domain. binding response (% of control), % at 10 µM. Q99759. bead-based flow cytometry, Alexa488-MEK5 binding to MEKK3; actives lie on both sides; 0 = blocked by unlabeled MEK5, 100 = vehicle. 1.4% of 290,000 active;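 active means binding response more than 3 SD above or below the average of its plate-row segment, actives on both sides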;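 further: Alexa488 bead fluorescence after subtracting the streptavidin-only scavenger bead signal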
ABCB1 inh: blocks JC-1 efflux by human ABCB1 transporter; AID 1326; inhibition, % at 6.6 µM; P08183; 0.067% of 190,000 active; CCRF-Adr cells, flow cytometry; in the data active means inhibition above about 40%;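 further: 0% = vehicle and 100% = reference inhibitor; higher value means more JC-1 retained so stronger ABCB1 efflux block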
MEKK2wt PB1 HTS: raises or lowers MEK5 binding to wildtype human MEKK2 PB1 domain | Q9Y2U5 | AID 1531 | bead flow cytometry, Alexa488-MEK5 binding to MEKK2 WT; actives lie on both sides | binding response (% of control), % at 10 µM | 1.1% of 290,000 active; in the data active means binding response below about 67% or above about 130%
ABCG2 block: human ABCG2 inhibition, ABCB1 as counter-screen; 0.1% of 190,000 active; IgMXP3 cells, JC-1 efflux, flow cytometry; Q9UNQ0; inhibition, % at 6.6 µM;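 active means inhibition above 80%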;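 further: 0% = DMSO and 100% = nicardipine control wells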
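Read-out basis: Efflux inhibition in percent versus controls | Test system: ABCG2 IgMXP3 and barcoded ABCB1 CCRF-Adr cell mix | Quantity: 3 million cells/mL in well | Schedule: 10 min at 25 °C | Control set: Nicardipine as high control, DMSO as low control | Reagent: JC-1 as fluorescent efflux pump substrate | Signal: Flow cytometry of retained JC-1 fluorescence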
MEKK2wt confirm: raises or lowers MEK5 binding to wildtype human MEKK2, retest; shares compounds with MEKK3 PB1 HTS; bead flow cytometry, Alexa488-MEK5 binding to MEKK2 WT; actives lie on both sides; binding response (% of control), % at 10 µM; 2.4% of 5,900 active; AID 1892; in the data active means binding response below about 16% or above about 210%; inactive means in between
MEKK2mut confirm: signal of MEK5 binding to mutant human MEKK2, retest; shares compounds with MEKK3 PB1 HTS; bead flow cytometry, Alexa488-MEK5 binding to MEKK2 mutant; percent response, % at 10 µM; 2% of 5,900 active; AID 1893; in the data active means percent response mostly above about 71%, no sharp cut-off; inactive means mostly below about 38%;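 further: higher means compound restores mutant binding toward wildtype level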
MEKK3-MEK5 inh: MEKK3-MEK5 PB1 inhibition, single concentration confirmation; shares compounds with MEKK3 PB1 HTS; bead flow cytometry, Alexa488-MEK5 binding to MEKK3; hits give low values; binding response (% of control), % at 10 µM; 1.8% of 5,900 active; AID 1894;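 active means binding response below 72% of control, or above a set upper limit, though filed actives all read lower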;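 further: 100% = DMSO only wells and 0% = binding blocked by excess unlabeled MEK5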
The depositor's hits bear a star; . = not tested or not shown; [ ] = dose if it differs, or a comment. The list is not random: actives were taken first. Their share in the collection is about 2.3%.

SMILES	MEKK2mut PB1 HTS	MEKK3 PB1 HTS	ABCB1 inh	MEKK2wt PB1 HTS	ABCG2 block	MEKK2wt confirm	MEKK2mut confirm	MEKK3-MEK5 inh
O=C(Nc1cccc(S(=O)(=O)N2CCCCC2)c1)Nc1ccc(Cl)cc1Cl	3	153*	0	141*	4	126	10	105
Cc1ccc(NC(=O)CCCN2C(=O)c3cccc4cccc(c34)C2=O)cc1	1	145*	1	110	23	100	1	104
CC(=O)Nc1ccc(S(=O)(=O)N2CCN(c3nc(NC4CCCC4)c4ccccc4n3)CC2)cc1	18	101	0	163*	1	156	29	105
CN(C)CCN(Cc1ccco1)C(=O)c1cc2c(Cl)nc3ccccc3c2s1	-8	98	2	114	5	.	.	.
COc1ccc(NC(=O)COC(=O)C2CC(=O)N(c3ccc(C)cc3)C2)cc1 (configuration not stated)	0	102	.	104	.	.	.	.
COc1ccccc1NC(=O)N1CCCC1C(=O)Nc1nnc(C(C)C)s1 (configuration not stated)	-14	3.0*[inhibitor]	0	3.0*[inhibitor]	0	108	10	106
CC(NCc1cccc(OCc2ccccc2)c1)C(O)c1ccccc1 (configuration not stated)	12	100	1	119	2	.	.	.
Cc1sc2ncnc(OCC(=O)N3CC(=O)Nc4ccccc43)c2c1C	-18	42*[inhibitor]	13	46*[inhibitor]	5	100	6	104
c1ccc(-c2oc3ncnc(NCCCn4ccnc4)c3c2-c2ccccc2)cc1	6	105	0	120	0	.	.	.
CC1CCCN(c2nc3c(c(=O)[nH]c(=O)n3C)n2CCSc2nc3ccccc3o2)C1 (configuration not stated)	-13	82*[inhibitor]	1	101	6	108	10	108
Cc1ccc(N2C(=O)C3C(c4ccccc4)N4CCCN4C3(C)C2=O)cc1 (configuration not stated)	-1	66*[inhibitor]	0	84	-3	105	2	102
COc1ccc(OCC(=O)NC2CCCN(Cc3ccc(Cl)cc3)C2)cc1 (configuration not stated)	0	98	.	103	.	.	.	.
COc1ccc(-n2c(C)cc(=O)[nH]c2=O)cc1	1	104	.	105	.	.	.	.
COc1ccc(F)cc1S(=O)(=O)NCc1ccccc1	0	72*[inhibitor]	0	93	7	100	-6	101
O=C(Cn1c(=O)oc2ccc(Cl)cc21)Nc1ccon1	-1	99	.	98	.	.	.	.
CCOC(=O)C1CCN(c2ccccc2CN2CCN(c3ccccc3OCC)CC2)CC1	6	102	.	109	.	.	.	.
O=C(Cc1ccccc1[N+](=O)[O-])Nc1ccc(S(=O)(=O)N2CCCC2)cc1	7	103	.	107	.	.	.	.
COc1ccc(NC(=S)NNS(=O)(=O)c2ccc3ccccc3c2)c(OC)c1	-1	102	0	99	0	.	.	.
Cc1cccc(N(C(=O)c2snc(C(N)=O)c2N)C(C)C(=O)NCC2CCCO2)c1 (configuration not stated)	25	130*	1	119	1	74	-16	70*
COc1ccc(CN(C)CC(=O)Nc2cc(OC)c([N+](=O)[O-])cc2C)c(OC)c1	0	133*	1	106	7	111	5	100
COc1ccc(-n2nc(C(=O)NCC(=O)N3CCC(C(N)=O)CC3)c3ccccc3c2=O)cc1	-1	102	.	97	.	.	.	.
CCc1c(C)nc2ccc(Br)cc2c1SCCC#N	-4	85	1	90	2	.	.	.
CCc1sc(-c2c(C#N)c(N)nc3c2CCCCCC3)cc1[N+](=O)[O-]	-39	1.0*[inhibitor]	1	1.0*[inhibitor]	4	99	-3	105
CNC[C@H](Cc1ccccc1)NC[C@@H](Cc1cccc2ccccc12)NCCc1ccc(C)cc1	120*	121	.	364*	.	255*	100*	116
CNC[C@H](CC1CCCCC1)NC[C@H](Cc1ccccc1)NCCC12CC3CC(CC(C3)C1)C2	70*	109	.	278*	.	265*	126*	115
